The values below come from ChEMBL document CHEMBL4219066, “Identification and Mitigation of Reactive Metabolites of 2-Aminoimidazole-Containing Microsomal Prostaglandin E Synthase-1 Inhibitors Terminated Due to Clinical Drug-Induced Liver Injury” (J Med Chem, 2018).

Series [1] in a line: Drug metabolism in rat hepatocytes assessed as metabolite formation at 2 uM after 4 hrs by LC-MS/MS analysis. It is filed as ADME, cell-based, Hepatocyte.
The nature of series [2]: Drug metabolism in human hepatocytes assessed as metabolite formation at 2 uM after 4 hrs by LC-MS/MS analysis. It is filed as ADME, cell-based, Hepatocyte.
A short description of series [3]: Drug level in human hepatocytes treated with 2-(2-Chloro-5-(pivalamidomethyl)benzamido)-N-phenyl-1Himidazole-4-carboxamide at 2 uM after 4 hrs by LC-MS/MS analysis. It is filed as ADME, cell-based, Hepatocyte.
Series [4] in a line: Drug level in human hepatocytes treated with 2-Chloro-N-(4-(hydroxymethyl)-1H-imidazol-2-yl)-5-(pivalamidomethyl)benzamide at 2 uM after 4 hrs by LC-MS/MS analysis. The series is classed as ADME, cell-based, Hepatocyte.
Series [5] is described as follows: Drug level in rat hepatocytes treated with 2-Chloro-N-(4-(hydroxymethyl)-1H-imidazol-2-yl)-5-(pivalamidomethyl)benzamide at 2 uM after 4 hrs by LC-MS/MS analysis. It is filed as ADME, cell-based, Hepatocyte.
Series [6] can be described thus: Drug level in rat hepatocytes treated with 2-(2-Chloro-5-(pivalamidomethyl)benzamido)-N-phenyl-1Himidazole-4-carboxamide at 2 uM after 4 hrs by LC-MS/MS analysis. The series is classed as ADME, cell-based, Hepatocyte.
Series [7] in a line: Drug metabolism in rat hepatocytes assessed as 2-chloro-N-(4-cyano-1H-imidazol-2-yl)-5-((3-hydroxy-2,2-dimethylpropanamido)methyl)benzamide formation at 2 uM after 4 hrs by LC-MS/MS analysis. The series is classed as ADME, cell-based, Hepatocyte.
The nature of series [8]: Drug metabolism in human hepatocytes assessed as 2-chloro-N-(4-cyano-1H-imidazol-2-yl)-5-((3-hydroxy-2,2-dimethylpropanamido)methyl)benzamide formation at 2 uM after 4 hrs by LC-MS/MS analysis. It is filed as ADME, cell-based, Hepatocyte.
Series [9] can be described thus: Drug level in rat hepatocytes treated with 2-Chloro-N-(4-cyano-1H-imidazol-2-yl)-5-(pivalamidomethyl)benzamide at 2 uM after 4 hrs by LC-MS/MS analysis. It is filed as ADME, cell-based, Hepatocyte.
Series [10] can be described thus: Drug level in human hepatocytes treated with 2-Chloro-N-(4-cyano-1H-imidazol-2-yl)-5-(pivalamidomethyl)benzamide at 2 uM after 4 hrs by LC-MS/MS analysis. The series is classed as ADME, cell-based, Hepatocyte.
Series [11] in a line: Drug metabolism in rat hepatocytes assessed as 2-(2-chloro-5-((3-hydroxy-2,2-dimethylpropanamido)methyl)benzamido)-N-phenyl-1H-imidazole-4-carboxamide at 2 uM after 4 hrs by LC-MS/MS analysis. It is filed as ADME, cell-based, Hepatocyte.
Series [12] is described as follows: Drug metabolism in human hepatocytes assessed as 2-chloro-5-(pivalamidomethyl)benzoic acid formation at 2 uM after 4 hrs by LC-MS/MS analysis. It is filed as ADME, cell-based, Hepatocyte.
The nature of series [13]: Drug metabolism in rat hepatocytes assessed as metabolite M2 formation at 2 uM after 4 hrs by LC-MS/MS analysis. It is filed as ADME, cell-based, Hepatocyte.
The nature of series [14]: Drug metabolism in rat hepatocytes assessed as 2-(2-chloro-5-(pivalamidomethyl)benzamido)-1H-imidazole-4-carboxylic acid formation at 2 uM after 4 hrs by LC-MS/MS analysis. The series is classed as ADME, cell-based, Hepatocyte.
Series [15] is described as follows: Drug metabolism in rat hepatocytes assessed as 2-chloro-5-(pivalamidomethyl)benzoic acid formation at 2 uM after 4 hrs by LC-MS/MS analysis. The series is classed as ADME, cell-based, Hepatocyte.
Series [16] in a line: Drug metabolism in human hepatocytes assessed as 2-(2-chloro-5-(pivalamidomethyl)benzamido)-1H-imidazole-4-carboxylic acid formation at 2 uM after 4 hrs by LC-MS/MS analysis. The series is classed as ADME, cell-based, Hepatocyte.
Series [17] can be described thus: Drug metabolism in human hepatocytes assessed as 2-(2-chloro-5-((3-hydroxy-2,2-dimethylpropanamido)methyl)benzamido)-N-phenyl-1H-imidazole-4-carboxamide formation at 2 uM after 4 hrs by LC-MS/MS analysis. It is filed as ADME, cell-based, Hepatocyte.
Series [18] in a line: Drug metabolism in human hepatocytes assessed as metabolite M2 formation at 2 uM after 4 hrs by LC-MS/MS analysis. It is filed as ADME, cell-based, Hepatocyte.
A short description of series [19]: Drug level in human liver microsomes treated with 2 -Chloro-N-(4,5-dimethyl-1H-imidazol-2-yl)-5-(pivalamidomethyl)benzamide at 2 uM after 0.5 hrs in presence of 1:1 ratio of unlabeled GSH and [glycine 13C2,15N]-labelled GSH by HPLC-MS analysis. The series is classed as ADME, microsome. Put shortly: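 Glutathione-trapping incubation in human liver microsomes fortified with GSH to capture reactive intermediates. Metabolites and GSH adducts were identified by MS.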
For orientation: Microsomes from liver hold many membrane-bound enzymes, among them those of drug oxidation.

Series [20] can be described thus: Drug metabolism in rat hepatocytes assessed as N-carbamimidoyl-2-chloro-5-(pivalamidomethyl)benzamide formation at 2 uM after 4 hrs by LC-MS/MS analysis. The series is classed as ADME, cell-based, Hepatocyte.
The nature of series [21]: Drug metabolism in human hepatocytes assessed as N-carbamimidoyl-2-chloro-5-(pivalamidomethyl)benzamide formation at 2 uM after 4 hrs by LC-MS/MS analysis. The series is classed as ADME, cell-based, Hepatocyte.
Series [22] in a line: Drug metabolism in human hepatocytes assessed as 2-chloro-N-(4-(hydroxymethyl)-5-methyl-1H-imidazol-2-yl)-5-(pivalamidomethyl)benzamide formation at 2 uM after 4 hrs by LC-MS/MS analysis. It is filed as ADME, cell-based, Hepatocyte.
Series [23] can be described thus: Drug metabolism in rat hepatocytes assessed as 2-chloro-N-(4-(hydroxymethyl)-5-methyl-1H-imidazol-2-yl)-5-(pivalamidomethyl)benzamide formation at 2 uM after 4 hrs by LC-MS/MS analysis. The series is classed as ADME, cell-based, Hepatocyte.
A short description of series [24]: Drug metabolism in human hepatocytes assessed as 2-chloro-N-(4,5-dimethyl-1H-imidazol-2-yl)-5-((3-hydroxy-2,2-dimethylpropanamido)methyl)benzamide formation at 2 uM after 4 hrs by LC-MS/MS analysis. It is filed as ADME, cell-based, Hepatocyte.
A short description of series [25]: Drug metabolism in rat hepatocytes assessed as 2-chloro-N-(4,5-dimethyl-1H-imidazol-2-yl)-5-((3-hydroxy-2,2-dimethylpropanamido)methyl)benzamide formation at 2 uM after 4 hrs by LC-MS/MS analysis. It is filed as ADME, cell-based, Hepatocyte.

The structures appear in SMILES notation.

With `CC(C)(C)C(=O)NCc1ccc(Cl)c(C(=O)Nc2nc(C(N)=O)c[nH]2)c1`, the Drug metabolism entry in series [1] and in series [2] was “Metabolite_Notdetected” throughout.
Consider `CC(C)(C)C(=O)NCc1ccc(Cl)c(C(=O)Nc2nc(C(=O)O)c[nH]2)c1`, for which the Drug metabolism entry in [3], in [4], in series [5] and in series [6] was “Metabolite_Detected” throughout.
In the case of `CC(C)(C)C(=O)NCc1ccc(Cl)c(C(=O)Nc2nc(C#N)c[nH]2)c1`, the Drug metabolism entry in series [7] and in series [8] was “Metabolite_Detected” in each case.
As to `CC(C)(CO)C(=O)NCc1ccc(Cl)c(C(=O)Nc2nc(C#N)c[nH]2)c1`, the Drug metabolism entry in [9] and in series [10] was “Metabolite_Detected” throughout.
Regarding `CC(C)(C)C(=O)NCc1ccc(Cl)c(C(=O)Nc2nc(C(=O)Nc3ccccc3)c[nH]2)c1`, the Drug metabolism entry in [11], in series [12], in [13], in series [14], in series [15] and in series [16] was “Metabolite_Detected” each time. For the same compound, the Drug metabolism entry in [17] and in [18] was “Metabolite_Detected” throughout.
With `Cc1[nH]c(NC(=O)c2cc(CNC(=O)C(C)(C)C)ccc2Cl)nc1CSC[C@H](NC(=O)CC[C@H](N)C(=O)O)C(=O)NCC(=O)O`, in [19], the Drug metabolism result is recorded as “Metabolite_Detected”.
On to `Cc1nc(NC(=O)c2cc(CNC(=O)C(C)(C)C)ccc2Cl)[nH]c1C`, for which the Drug metabolism result in series [20], in series [21], in [22], in series [23], in series [24] and in series [25] was “Metabolite_Detected” each time.
